Assay results taken from publication PMC8771160 (Oncology Reports, 2022).

Columns and labels:
[1] = test system: DG75; assay: Cell proliferation assay; assay type: cell-based; conditions: KSHV (−) cell line DG75, 24 h
Procedure, shortened: (§1)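 PEL lines, KSHV-negative B-lymphoma lines or PBMCs were seeded at 1×10^4 cells/well and cultured with or without test compound at 37°C for 24 h. Cell Count Reagent SF was added (10 µl to 90 µl suspension) for 2 h at 37°C, and OD was read at 450 nm. Viability is expressed as % of untreated cells.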

[2] = test system: Ramos; assay: Cell proliferation assay; assay type: cell-based; conditions: KSHV (−) cell line Ramos, 24 h
Procedure, shortened: as §1

[3] = test system: HBL6; assay: Cell proliferation assay; assay type: cell-based; conditions: KSHV (+) cell line HBL6, 24 h
Procedure, shortened: as §1

[4] = test system: BCBL1; assay: Cell proliferation assay; assay type: cell-based; conditions: KSHV (+) cell line BCBL1, 24 h
Procedure, shortened: as §1

[5] = test system: BC3; assay: Cell proliferation assay; assay type: cell-based; conditions: KSHV (+) cell line BC3, 24 h
Procedure, shortened: as §1

[6] = test system: KSHV-uninfected B cell lines; assay: Cell proliferation assay, KSHV-uninfected B cell lines as a group; assay type: cell-based; conditions: 6.25 and 12.5 µM, 24 h
Procedure, shortened: as §1

[7] = test system: HIV RT; conditions: cited from earlier work
[8] = test system: influenza virus endonuclease; conditions: cited from earlier work
[9] = test system: HCV NS5B; conditions: cited from earlier work
[10] = test system: cancer cell proliferation; conditions: cited from earlier work

1,1,1′,1′-tetramethyl [60]fullerenodipyrrolidinium diiodide [Derivative #1]
CC50 [1]: 23.4 µM
CC50 [2]: 24.9 µM
CC50 [3]: 19.7 µM
CC50 [4]: > 25 µM
CC50 [5]: 15.5 µM
viability of DG75 and Ramos cells compared with the controls [6]: increased the viability
HIV RT inhibitory activity [7]: displayed HIV RT inhibitory activity
influenza virus endonuclease inhibitory activity [8]: inhibitory activities
HCV NS5B inhibitory activity [9]: inhibiting
cancer cell proliferation [10]: suppressed cancer cell proliferation
